# Screens (PubChem BioAssay)
# This is a sample that favours compounds with a hit; in the whole collection about 2.3% have one here.
# ERp5 block: blocks human ERp5 reductase activity on insulin. Q15084. ERp5 insulin aggregation, absorbance 650 nm, 90 min. inhibition, % at 9.99 µM. hit rate 0.05% among 350,000. AID 651711;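 active = mean replicate inhibition above about 25%, with every replicate also reaching it, limit read from the data, passing the limit was not always enough; inconclusive = only one of those two criteria met; inactive = neither criterion met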
# Target sequence (Q15084 whole entry, looked up): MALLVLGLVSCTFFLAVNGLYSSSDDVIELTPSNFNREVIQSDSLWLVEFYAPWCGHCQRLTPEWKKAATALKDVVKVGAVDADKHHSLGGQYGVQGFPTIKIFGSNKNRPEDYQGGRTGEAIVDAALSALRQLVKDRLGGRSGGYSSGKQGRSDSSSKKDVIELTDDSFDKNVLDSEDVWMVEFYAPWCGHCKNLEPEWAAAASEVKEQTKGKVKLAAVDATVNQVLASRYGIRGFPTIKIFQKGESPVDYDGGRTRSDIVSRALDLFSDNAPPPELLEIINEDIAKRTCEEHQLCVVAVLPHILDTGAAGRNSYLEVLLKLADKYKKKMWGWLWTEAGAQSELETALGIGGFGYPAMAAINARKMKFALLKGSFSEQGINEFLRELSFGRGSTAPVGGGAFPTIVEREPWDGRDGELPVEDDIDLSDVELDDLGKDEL
# CFTR F508del cor: correctors of CFTR F508del function in bronchial epithelial cells. activity (quench increase), % at 7.58 µM. hit rate 0.36% among 350,000. CFBE cells, YFP halide quenching; stimulated with forskolin plus potentiator P3; % fluorescence drop versus neutral controls. AID 720511;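 active = mean added fluorescence quench of at least 8% versus neutral control, with both replicates also reaching 8%; inconclusive = only one of the mean or replicate conditions met; inactive = mean below 8% and not both replicates reaching 8%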;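 note: cells transiently co-express mutant CFTR-F508del with the halide-sensitive YFP; corrector assay measuring rescue of mutant channel to the surface after 24 h compound exposure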
# Cneo AK release: Cryptococcus neoformans lysis via adenylate kinase release; AID 651654; C. neoformans lysis, adenylate kinase release luminescence, 4 h; normalised: neutral wells 0, clomiphene wells 100; hit rate 0.2% among 360,000; lysis activity, % at 15 µM;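 active = mean lysis activity across replicates of at least 80%, whatever share of replicates individually reach that level; inactive = mean lysis activity below 80%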
#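 read-out = cell lysis signal | test system = log-phase Cryptococcus neoformans yeast cells | input = cells at 5 × 10^6 per mL | medium = fresh YPD growth medium | signal = luminescent adenylate kinase detection reagent | timing = 4 h at 37 °C static, read 1 h later | dosing = single dose | controls = Clomiphene as positive lysis control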
# PDI inh: inhibitors of human protein disulfide isomerase. PDI insulin aggregation turbidity, A650, 90 min. P07237. AID 588391. inhibition, % at 10 µM. hit rate 0.052% among 350,000;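 active = mean inhibition across replicates of 30% or more, whatever share of single replicates reach that level; inconclusive = mean inhibition below 30% while every single replicate reaches 30%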
# DENV2 CPE: inhibitors of DENV2 cytopathic effect; hit rate 1.7% among 350,000; AID 651640; CPE inhibition, % at 9.99 µM; DENV2-infected cells, cytopathic effect rescue, plate reader; in the data active = CPE inhibition above about 20%, passing the limit was not always enough; inconclusive = no clear call, values can overlap the other calls; tested in BHK-21 cells;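 note: 0% = median of neutral control wells and 100% = median of positive control wells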
# C2C12 statin: suppressors of simvastatin-induced myotoxicity in C2C12 myotubes | ATP luminescence, 48 h; scaled: DMSO 0, geranylgeraniol control 100 | rescue of ATP level, % at 7.49 µM | hit rate 0.78% among 330,000 | AID 602340;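 active = mean ATP rescue above about 67%, or every replicate alone reaching that limit, limit read from the data, passing the limit was not always enough; inconclusive = no clear call, values can overlap the other calls; inactive = mean under the limit and some replicate under it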;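 note: myotubes were challenged with 10 µM simvastatin during compound exposure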
# Starred values were filed as active, the others as inactive; ? = inconclusive; / = not tested or not shown; ! = a repeat was not active.
SMILES,ERp5 block,CFTR F508del cor,Cneo AK release,PDI inh,DENV2 CPE,C2C12 statin
C[C@@H]1CN([C@@H](C)CO)S(=O)(=O)c2ccc(C#Cc3ccccn3)cc2O[C@H]1CN(C)Cc1ccccc1,-3,-1,101*,/,/,-62
Cc1ccc2c(c1)CCCN2C(=O)CCc1nc2ccccc2c(=O)[nH]1,-8,22*,-1,-9,10,-52
O=C(NCC1CC1)[C@@H]1[C@@H](CO)[C@@H]2Cn3c(ccc(-c4cccnc4)c3=O)[C@H]1N2Cc1nccs1,-2,4,54,/,7,-6
C[C@@H]1CCCCO[C@H](CN(C)C(=O)Nc2ccc(C(F)(F)F)cc2)[C@H](C)CN([C@@H](C)CO)C(=O)c2cc(NS(=O)(=O)c3ccc(F)cc3)ccc2O1,1,3,4,/,98*,/
C[C@@H]1CN([C@H](C)CO)S(=O)(=O)c2ccc(-c3ccccc3)cc2O[C@H]1CN(C)C(=O)C1CCCCC1,-10,-1,105*,/,-12,-31
Cc1nc(N2CCCC2)c2nnn(Cc3ccccc3Cl)c2n1,/,/,-2,-1,/,76*
CC(C)NC(=O)Nc1ccc2c(c1)C(=O)N([C@H](C)CO)C[C@H](C)[C@H](CN(C)C)OCCCC[C@H](C)O2,-1,-2,0,/,0,/
CO[C@H]1CN(C)C(=O)c2cc(NS(C)(=O)=O)ccc2OC[C@@H](C)N(C(=O)CN(C)C)C[C@@H]1C,-2,-2,-5,/,-2,-29
Cc1cc(C)cc(OCC(=O)Nc2ccccc2C(=O)N2CCOCC2)c1,1,-1,0,37*,9,10
COc1ccc(CN(C)C[C@@H]2OCCCC[C@@H](C)Oc3ccc(NS(=O)(=O)c4ccc(Cl)cc4)cc3C(=O)N([C@@H](C)CO)C[C@H]2C)cc1,1,-1,3,/,34*,/
COc1cccc(C(=O)Nc2ccc3c(c2)C(=O)N(C)[C@H]2CC[C@H](CC(=O)NCCCN4CCOCC4)O[C@H]2CO3)c1,3,/,2,/,-8,-15
CCCCC(=O)NC(c1ccc(Cl)cc1)c1ccc2cccnc2c1O (stereo not drawn),5,2,4,7,-7,-6
CNC(=O)C[C@@H]1CC[C@@H]2[C@H](COC[C@H](O)CN2S(=O)(=O)c2ccc(Oc3ccccc3)cc2)O1,-3,1,-3,/,5,5
CCOC(=O)C1=C(C)N(CCCCCC(=O)O)C(=O)NC1c1ccccc1OC(=O)c1cccs1 (stereo not drawn),-4,2,/,/,47*,/
CC(=O)N1CC(=O)N2[C@H](CO)[C@@H](c3ccc(-c4cccc(C(=O)N(C)C)c4)cc3)[C@H]2C1,1,2,/,/,0,/
COc1cc(=O)n2c(n1)SCCC2,/,/,1,6,/,11
COc1ccc(CN(C)C[C@H]2OCCCC[C@H](C)Oc3ccc(NC(=O)CCC(F)(F)F)cc3C(=O)N([C@H](C)CO)C[C@@H]2C)cc1,4,1,0,/,29*,/
C[C@@H]1CN([C@@H](C)CO)S(=O)(=O)c2ccc(C#CCN(C)C)cc2O[C@@H]1CN(C)Cc1ccncc1,-3,-3,9,/,1,-10
C/C=C/c1cnc2c(c1)C(=O)N([C@@H](C)CO)C[C@@H](C)[C@@H](CN(C)C(=O)CN1CCOCC1)O2,0,1,-6,/,17,-8
C[C@H](CO)N1C[C@H](C)[C@@H](CN(C)Cc2ccccc2)Oc2c(NS(C)(=O)=O)cccc2C1=O,2,5,-3,/,39*!,13
O=C1CN(Cc2ccccc2)C[C@H]2[C@@H](c3ccc(-c4ccccc4)cc3)[C@@H](CO)N12,4,1,/,/,-5,/
O=C(NCc1ccccn1)c1n[nH]c(=O)c2ccccc12,-2,8.6*,2,6,4,/
COc1ccc2c3c([nH]c2c1)[C@H](CO)N(C(=O)C1CCCCC1)CC31CCN(C(=O)NC(C)C)CC1,-5,0,/,/,29*,/
O=C(C[C@H]1CC[C@@H]2[C@H](COC[C@H](O)CN2Cc2ccc(Oc3ccccc3)cc2)O1)N1CCc2ccccc2C1,-2,11*,1,/,-3,-6
Cc1cccc(-c2ccc([C@@H]3[C@H]4CN(C(=O)c5cccnc5)CC(=O)N4[C@H]3CO)cc2)c1,6,2,/,/,1,/
C[C@@H]1CCCCO[C@@H](CN(C)CC2CCCCC2)[C@H](C)CN([C@@H](C)CO)C(=O)c2cc(NC(=O)C3CCCCC3)ccc2O1,-4,2,2,/,-2,/
O=C(NC(=S)Nc1cc(Cl)ccc1N1CCOCC1)c1ccccc1[N+](=O)[O-],1,2,340*,20,0,/
